Results taken from ChEMBL document CHEMBL1781919, “Synthesis and anticonvulsant properties of 1-(amino-N-arylmethanethio)-3-(1-substituted benzyl-2, 3-dioxoindolin-5-yl) urea derivatives” (Eur J Med Chem, 2011).
The source made the active and inactive calls. The calls are words filed in the database; no cut-off is given here.

Assays:
Mus musculus [1] = experiment: Anticonvulsant activity in mouse assessed as protection against maximal electroshock-induced seizures at 30 mg/kg, ip after 0.5 hrs; format: functional, organism-based; parameters: dose 30 mg/kg
How it was run: (§1)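 Mouse Test 1: i.p. dosing at 0.01 mL/g. Sets of one, three and one animals receive 30, 100 and 300 mg/kg respectively, each tested at 0.5 h and 4.0 h. Score is N/F, the number of animals protected over the number tested. Screening performed by NINDS following the ADD program protocol.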

Mus musculus [2] = experiment: Anticonvulsant activity in mouse assessed as protection against electrically-induced seizure at 100 mg/kg, ip after 0.25 hrs by 6Hz psychomotor seizure test; format: functional, organism-based; parameters: dose 100 mg/kg
How it was run: (§2)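 Mice pretreated by i.p. injection at 100 mg/kg, then challenged through corneal electrodes at 6 Hz, 32 mA for 3 s, which elicits a psychomotor seizure in 97% of animals. Four mice per time point. Score is N/F, the number of animals protected over the number tested. Testing run under the NINDS Anticonvulsant Screening Program.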

Mus musculus [3] = experiment: Neurotoxicity in mouse assessed as minimum motor impairment at 30 mg/kg, ip after 4 hrs by rotarod test; format: toxicity, organism-based; parameters: dose 30 mg/kg, route intraperitoneal; details: in vivo
How it was run: (§3)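 Rotorod test for minimal motor impairment in mice given 30, 100 or 300 mg/kg i.p. at 0.01 mL/g, using sets of one, three and one animals, at 0.5 h and 4.0 h. Animals are observed at each dose and time. Score is N/F, the number showing toxicity over the number tested.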

Mus musculus [4] = experiment: Anticonvulsant activity in mouse assessed as protection against electrically-induced seizure at 100 mg/kg, ip after 0.5 hrs by 6Hz psychomotor seizure test; format: functional, organism-based; parameters: dose 100 mg/kg; how it was run: as §2
Mus musculus [5] = experiment: Anticonvulsant activity in mouse assessed as protection against maximal electroshock-induced seizures at 100 mg/kg, ip after 0.5 hrs; format: functional, organism-based; parameters: dose 100 mg/kg; how it was run: as §1
Mus musculus [6] = experiment: Anticonvulsant activity in mouse assessed as protection against subcutaneous pentylenetetrazole-induced seizures at 300 mg/kg, ip after 4 hrs; format: functional, organism-based; parameters: dose 300 mg/kg
Mus musculus [7] = experiment: Neurotoxicity in mouse assessed as electrically-induced clonic seizures at 100 mg/kg, ip after 4 hrs by rotarod test; format: toxicity, organism-based; parameters: dose 100 mg/kg, route intraperitoneal; details: in vivo
How it was run: (§4)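 Rotorod toxicity in mice given 100 mg/kg i.p., four per time point, alongside the 6 Hz test. The endpoint is inability to maintain balance on the rotorod. Score is N/F, the number of animals showing toxicity over the number tested.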

Mus musculus [8] = experiment: Anticonvulsant activity in mouse assessed as protection against subcutaneous pentylenetetrazole-induced seizures at 30 mg/kg, ip after 4 hrs; format: functional, organism-based; parameters: dose 30 mg/kg
Mus musculus [9] = experiment: Neurotoxicity in mouse assessed as electrically-induced clonic seizures at 100 mg/kg, ip after 0.5 hrs by rotarod test; format: toxicity, organism-based; parameters: dose 100 mg/kg, route intraperitoneal; details: in vivo; how it was run: as §4
Mus musculus [10] = experiment: Anticonvulsant activity in mouse assessed as protection against electrically-induced seizure at 100 mg/kg, ip after 2 hrs by 6Hz psychomotor seizure test; format: functional, organism-based; parameters: dose 100 mg/kg; how it was run: as §2
[11] = Octanol-phosphate buffer partition coefficient, log P of the compound; format: physicochemical
How it was run: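 Octanol and phosphate buffer partition run at room temperature (29 °C). After separation, the phases are membrane-filtered and drug in the aqueous phase is measured by UV. PC = (Ct − Ca)/Ca, where Ct is total drug concentration and Ca is aqueous-phase concentration.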

Mus musculus [12] = experiment: Anticonvulsant activity in mouse assessed as protection against maximal electroshock-induced seizures at 100 mg/kg, ip after 4 hrs; format: functional, organism-based; parameters: dose 100 mg/kg; how it was run: as §1
Mus musculus [13] = experiment: Neurotoxicity in mouse assessed as minimum motor impairment at 300 mg/kg, ip after 4 hrs by rotarod test; format: toxicity, organism-based; parameters: dose 300 mg/kg, route intraperitoneal; details: in vivo; how it was run: as §3
Mus musculus [14] = experiment: Neurotoxicity in mouse assessed as electrically-induced clonic seizures at 100 mg/kg, ip after 0.25 hrs by rotarod test; format: toxicity, organism-based; parameters: dose 100 mg/kg, route intraperitoneal; details: in vivo; how it was run: as §4
Mus musculus [15] = experiment: Anticonvulsant activity in mouse assessed as protection against maximal electroshock-induced seizures at 30 mg/kg, ip after 4 hrs; format: functional, organism-based; parameters: dose 30 mg/kg; how it was run: as §1
Mus musculus [16] = experiment: Anticonvulsant activity in mouse assessed as protection against electrically-induced seizure at 100 mg/kg, ip after 1 hr by 6Hz psychomotor seizure test; format: functional, organism-based; parameters: dose 100 mg/kg; how it was run: as §2
Mus musculus [17] = experiment: Anticonvulsant activity in mouse assessed as protection against maximal electroshock-induced seizures at 300 mg/kg, ip after 0.5 hrs; format: functional, organism-based; parameters: dose 300 mg/kg; how it was run: as §1
Mus musculus [18] = experiment: Anticonvulsant activity in mouse assessed as protection against subcutaneous pentylenetetrazole-induced seizures at 100 mg/kg, ip after 0.5 hrs; format: functional, organism-based; parameters: dose 100 mg/kg
Mus musculus [19] = experiment: Anticonvulsant activity in mouse assessed as protection against electrically-induced seizure at 100 mg/kg, ip after 4 hrs by 6Hz psychomotor seizure test; format: functional, organism-based; parameters: dose 100 mg/kg; how it was run: as §2
Mus musculus [20] = experiment: Neurotoxicity in mouse assessed as electrically-induced clonic seizures at 100 mg/kg, ip after 1 hr by rotarod test; format: toxicity, organism-based; parameters: dose 100 mg/kg, route intraperitoneal; details: in vivo; how it was run: as §4
Mus musculus [21] = experiment: Anticonvulsant activity in mouse assessed as protection against subcutaneous pentylenetetrazole-induced seizures at 30 mg/kg, ip after 0.5 hrs; format: functional, organism-based; parameters: dose 30 mg/kg
Mus musculus [22] = experiment: Anticonvulsant activity in mouse assessed as protection against subcutaneous pentylenetetrazole-induced seizures at 300 mg/kg, ip after 0.5 hrs; format: functional, organism-based; parameters: dose 300 mg/kg
Mus musculus [23] = experiment: Neurotoxicity in mouse assessed as minimum motor impairment at 100 mg/kg, ip after 0.5 hrs by rotarod test; format: toxicity, organism-based; parameters: dose 100 mg/kg, route intraperitoneal; details: in vivo; how it was run: as §3
Mus musculus [24] = experiment: Neurotoxicity in mouse assessed as minimum motor impairment at 100 mg/kg, ip after 4 hrs by rotarod test; format: toxicity, organism-based; parameters: dose 100 mg/kg, route intraperitoneal; details: in vivo; how it was run: as §3
Mus musculus [25] = experiment: Neurotoxicity in mouse assessed as minimum motor impairment at 300 mg/kg, ip after 0.5 hrs by rotarod test; format: toxicity, organism-based; parameters: dose 300 mg/kg, route intraperitoneal; details: in vivo; how it was run: as §3
Mus musculus [26] = experiment: Neurotoxicity in mouse assessed as electrically-induced clonic seizures at 100 mg/kg, ip after 2 hrs by rotarod test; format: toxicity, organism-based; parameters: dose 100 mg/kg, route intraperitoneal; details: in vivo; how it was run: as §4
Mus musculus [27] = experiment: Anticonvulsant activity in mouse assessed as protection against subcutaneous pentylenetetrazole-induced seizures at 100 mg/kg, ip after 4 hrs; format: functional, organism-based; parameters: dose 100 mg/kg
Mus musculus [28] = experiment: Neurotoxicity in mouse assessed as minimum motor impairment at 30 mg/kg, ip after 0.5 hrs by rotarod test; format: toxicity, organism-based; parameters: dose 30 mg/kg, route intraperitoneal; details: in vivo; how it was run: as §3
Mus musculus [29] = experiment: Anticonvulsant activity in mouse assessed as protection against maximal electroshock-induced seizures at 300 mg/kg, ip after 4 hrs; format: functional, organism-based; parameters: dose 300 mg/kg; how it was run: as §1

Row | logP [11] | SMILES | Activity (Mus musculus [1]) | Activity (Mus musculus [2]) | Activity (Mus musculus [3]) | Activity (Mus musculus [4]) | Activity (Mus musculus [5]) | Activity (Mus musculus [6]) | Activity (Mus musculus [7]) | Activity (Mus musculus [8]) | Activity (Mus musculus [9]) | Activity (Mus musculus [10]) | Activity (Mus musculus [12]) | Activity (Mus musculus [13]) | Activity (Mus musculus [14]) | Activity (Mus musculus [15]) | Activity (Mus musculus [16]) | Activity (Mus musculus [17]) | Activity (Mus musculus [18]) | Activity (Mus musculus [19]) | Activity (Mus musculus [20]) | further results
1 | 3.18 | O=C(NC(=S)Nc1ccccc1)Nc1ccc2c(c1)C(=O)C(=O)N2Cc1ccccc1Cl | inactive | Active | Non-toxic | Active | inactive | inactive | Non-toxic | inactive | Non-toxic | inactive | Active | Non-toxic | Non-toxic | inactive | Active | Active | inactive | inactive | Non-toxic | Activity (Mus musculus [21]): inactive; Activity (Mus musculus [22]): Active; Activity (Mus musculus [23]): Non-toxic; Activity (Mus musculus [24]): Non-toxic; Activity (Mus musculus [25]): Non-toxic; Activity (Mus musculus [26]): Non-toxic; Activity (Mus musculus [27]): inactive; Activity (Mus musculus [28]): Non-toxic
2 | 2.39 | COc1ccc(NC(=S)NC(=O)Nc2ccc3c(c2)C(=O)C(=O)N3Cc2ccccc2)cc1 | inactive | Active | Non-toxic | Active | inactive | inactive | Non-toxic | inactive | Non-toxic | inactive | inactive | Non-toxic | Non-toxic | inactive | inactive | Active | inactive | inactive | Non-toxic | Activity (Mus musculus [21]): inactive; Activity (Mus musculus [29]): Active; Activity (Mus musculus [22]): Active; Activity (Mus musculus [23]): Non-toxic; Activity (Mus musculus [24]): Non-toxic; Activity (Mus musculus [25]): Non-toxic; Activity (Mus musculus [26]): Non-toxic; Activity (Mus musculus [27]): inactive; Activity (Mus musculus [28]): Non-toxic
